Apaf1 activ – activators of human Apaf-1 apoptosome, primary screen, biochemical, DEVD-Rh110 fluorescence, uHTS; 330,000 tested, 0.31% active; AID 489031, 2010; activity change, negative = activation, % at 20 µM; Apaf-1 apoptosome caspase-3 activation; stronger effect = lower value;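 active means activity change at or below -40% at 20 µM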
Target sequence (O14727 whole entry, looked up): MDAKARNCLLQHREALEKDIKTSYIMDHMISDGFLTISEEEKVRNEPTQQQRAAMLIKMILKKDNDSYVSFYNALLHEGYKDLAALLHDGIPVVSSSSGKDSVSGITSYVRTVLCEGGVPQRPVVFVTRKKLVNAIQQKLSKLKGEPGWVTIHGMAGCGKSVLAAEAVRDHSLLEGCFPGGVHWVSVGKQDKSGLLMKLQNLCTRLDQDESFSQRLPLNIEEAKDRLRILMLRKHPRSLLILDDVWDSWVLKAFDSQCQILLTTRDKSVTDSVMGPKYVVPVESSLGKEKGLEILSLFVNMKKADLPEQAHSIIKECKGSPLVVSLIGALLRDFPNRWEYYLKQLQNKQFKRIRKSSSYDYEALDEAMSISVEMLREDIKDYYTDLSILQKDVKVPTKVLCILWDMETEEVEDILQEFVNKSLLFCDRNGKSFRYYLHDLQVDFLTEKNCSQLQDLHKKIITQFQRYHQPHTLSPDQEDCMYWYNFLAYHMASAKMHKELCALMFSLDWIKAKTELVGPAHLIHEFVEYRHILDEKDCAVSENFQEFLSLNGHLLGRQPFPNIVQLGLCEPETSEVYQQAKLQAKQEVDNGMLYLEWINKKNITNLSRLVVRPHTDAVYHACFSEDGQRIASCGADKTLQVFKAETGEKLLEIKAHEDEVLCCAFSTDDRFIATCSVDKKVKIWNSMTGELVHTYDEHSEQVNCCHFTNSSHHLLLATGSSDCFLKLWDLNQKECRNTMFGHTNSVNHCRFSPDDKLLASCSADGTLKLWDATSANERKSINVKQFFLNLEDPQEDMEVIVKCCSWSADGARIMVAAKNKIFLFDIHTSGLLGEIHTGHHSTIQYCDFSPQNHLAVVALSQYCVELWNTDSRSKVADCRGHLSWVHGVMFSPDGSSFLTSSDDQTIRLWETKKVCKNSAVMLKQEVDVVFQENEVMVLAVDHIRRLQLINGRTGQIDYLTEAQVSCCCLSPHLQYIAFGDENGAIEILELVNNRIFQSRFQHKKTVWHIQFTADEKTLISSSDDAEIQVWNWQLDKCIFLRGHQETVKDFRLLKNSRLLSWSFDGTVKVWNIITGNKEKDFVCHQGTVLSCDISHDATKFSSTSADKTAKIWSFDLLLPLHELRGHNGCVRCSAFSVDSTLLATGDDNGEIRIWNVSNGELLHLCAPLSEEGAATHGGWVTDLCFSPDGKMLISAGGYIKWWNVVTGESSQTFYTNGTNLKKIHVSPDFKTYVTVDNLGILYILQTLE
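System: Reconstituted apoptosome of Apaf-1, cytochrome c, caspase-9, procaspase-3 | Reagent: dATP, cytochrome c, and (Z-DEVD)2-Rh110 caspase-3 substrate | Times: 30 min compound preincubation and 50 min reaction, both room temperature | Detection: Caspase-3-released Rh110 fluorescence, 540 nm emission, 480 nm excitation | Measure: Caspase-3 activity via Apaf-1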
Rh110 act interf – Rh110 fluorescence interference by putative Apaf-1 activators, confirmation, artefact control for Apaf-1 activator project, biochemical, 20 µM; 980 tested, under 10 active; fluorescence interference (activity change), % at 20 µM, hits read low; quenched caspase reaction, Ex480/Em540; shares compounds with Apaf1 activ;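 active means mean activity change at or below -40% when tested at 20 µM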
Apaf-1 act conf2 – Apaf-1 activators, single-dose retest, confirmation, biochemical, fluorescence, DEVD-Rh110, 20 µM | shares compounds with Apaf1 activ | reconstituted apoptosome caspase-3 activity; stronger effect = lower value | activity change, negative = activation, % at 20 µM | 980 tested, 5% active;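 active means mean activity change at or below -40%, meaning activation of 40% or more, at 20 µM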
A number is an active result; n = inactive; x = no result given. Only a sample is shown.

SMILES	Apaf1 activ	Rh110 act interf	Apaf-1 act conf2
CCC(=O)N(CCc1ccccc1C)Cc1cc2cc3c(cc2[nH]c1=O)OCO3	n	x	x
O=C(NCC1CCCO1)c1ccc(Br)s1 (stereo unspecified)	-522	n	n
COc1cc2oc3ccccc3c2cc1N(CC(=O)N1CCCCC1)S(=O)(=O)c1ccc(C)cc1	-236	n	n
Cc1ccc(-c2ccc(/C=N/N=C3/NC(=O)C(CC(=O)O)S3)o2)c([N+](=O)[O-])c1 (stereo unspecified)	n	x	x
Cc1cc2cc(CNC(=O)Nc3ccc(Cl)c(Cl)c3)ccc2n1C	n	x	x
COc1ccc2sc(-c3ccccc3OC)c(-c3ccc(OCCN(C)C)cc3)c2c1	n	x	x
CCOc1cc(C(c2c(C)[nH][nH]c2=O)c2c(C)[nH][nH]c2=O)ccc1OS(=O)(=O)c1ccc(C)cc1	n	x	x
CN(C)/C=C/C(=O)c1ccc(S(=O)(=O)c2ccccc2)cc1	-61	n	n
Cc1ccc2nc(-c3ccc(NC(=S)NC4CC(C)(C)NC(C)(C)C4)cc3)sc2c1	n	x	x
CCCCCCOC(=O)C(C#N)c1nc2ccccc2nc1N1CCN(CC)CC1 (stereo unspecified)	n	x	x
COc1ccccc1Nc1cc2cc(Br)ccc2c(=O)[nH]1	n	x	x
Cc1cc(C(=O)N/N=C2\CC(=O)c3ccccc32)c(C)n1-c1ccc(F)cc1	n	x	x
CCc1ccc(CNc2ccc(O)cc2)cc1	n	x	x
CN(C)CCC(c1ccc(Br)cc1)c1ccccn1 (stereo unspecified)	n	x	x
O=[N+]([O-])c1c(NCCCO)cc(Sc2nc3ccccc3s2)c2nonc12	n	x	x
CCCOc1cc(NCc2ccccc2)c2ncn(C(C)C)c2c1	n	x	x
CCCOc1cc2c(C#N)c(N3CCCC3)nc(N)c2c(N)n1	n	x	x
CCCCCCCNC(=O)C1(CC2CC(c3ccc(Cl)cc3)=NO2)CCNCC1 (stereo unspecified)	n	x	x
CCC1C(=O)N=C(SCC(=O)Nc2nc3ccccc3s2)NC1=O (stereo unspecified)	n	x	x
CN(C)c1ncc(C2=C(Cl)C(=O)C(N3CCCC3)=C(Cl)C2=O)s1	n	x	x
COc1ccccc1-c1nnc(C2CCN(S(=O)(=O)c3cccc([N+](=O)[O-])c3)CC2)o1	-53	n	n
C#CCOCCOCCOCCNc1nc(N2CCN(C(=O)CCCCCCCCCCNC(=O)[C@@H](CCC(=O)O)n3cc(CCCCCN)nn3)CC2)nc(N2CCN(C(=O)CCCCCCCCCCNC(=O)[C@H](CCCCN)n3cc(C[C@@H](C)CC)nn3)CC2)n1	n	x	x
CCCC(=Nc1ccc(N)cc1)C1=C(O)C(C(=O)OC)C(C)(C)CC1=O (stereo unspecified)	n	x	x
COC(=O)C1=C(C)N(Cc2ccccc2)C(=NCc2ccccc2)N[C@H]1c1cccc(C(F)(F)F)c1	n	x	x
O=C(NNC(=O)C1CC1)c1ccccc1[N+](=O)[O-]	-60	n	n
SMILES	Apaf1 activ	Rh110 act interf	Apaf-1 act conf2
Cc1cc(C)c(S(=O)(=O)/N=C2/C=C(SCC(=O)O)C(=O)c3ccccc32)cc1C	n	x	x
CN(C)C(=O)c1ccc(NC(=O)c2sccc2-c2ccccc2)cc1	n	x	x
O=C(NCc1ccccc1)c1ccc(CN(c2ccccn2)S(=O)(=O)c2ccccc2)cc1	-115	n	n
C/C=N/NC(=O)c1cc(Br)ccc1O	n	x	x
Cn1c(C(=O)N2CCN(c3nc4ccccc4s3)CC2)cc2sccc21	n	x	x
COc1ccccc1-c1c(C#N)c(N)nc2c1CCc1ccccc1-2	n	x	x
O=C(NC1CC1)C1=C[C@H](c2ccc(C(F)(F)F)cc2)C[C@H](OCCCCO)O1	n	x	x
COc1ccccc1N1CCN(C(=O)c2ccc3c(Cl)c4c(nc3c2)CCCC4)CC1	n	x	x
COc1cc(C)c2c(c1C=O)Oc1c(c(C)c(O)c3c1C(O)OC3=O)OC2=O (stereo unspecified)	n	x	x
Nc1ccn([C@H]2C[C@H](O)[C@@H](CO)O2)c(=O)n1	n	x	x
CC(=O)CC(c1ccccc1)c1c(O)c2ccccc2oc1=O (stereo unspecified)	n	x	x
CCOC(=O)N1CCN(C(=O)c2cccc(S(=O)(=O)Nc3ccc(OC)cc3)c2)CC1	n	x	x
CC(C)(C(=O)O)c1ccc([C@H](O)CCCN2CCC(C(O)(c3ccccc3)c3ccccc3)CC2)cc1	-114	n	n
COc1ccc(SC[C@H](C)CN2CC[C@H](NC(=O)OCc3ccccc3)CCC2=O)cc1	n	x	x
CCC(C)(C(=O)NC1CCCC1)N(C(=O)c1ccccn1)c1ccc(C)cc1 (stereo unspecified)	-78	n	n
CC(Oc1cccc(Cl)c1)C(=O)Nc1cc(S(=O)(=O)N2CCOCC2)ccc1N1CCCCC1 (stereo unspecified)	n	x	x
CN(CC(=O)NCc1ccccc1)CC(=O)Nc1ccc(Cl)c(C(F)(F)F)c1	n	x	x
CN1CCC[C@@H]1CCNC(=O)c1c(-c2ccc3c(c2)OCO3)noc1-c1ccsc1	n	x	x
O=C(CCn1c2c(c3ccccc31)CCCC2)NNC(=O)c1ccc(Cl)c([N+](=O)[O-])c1	n	x	x
COC(=O)c1ccc(/C=C2/SC(=S)N(CCCC(=O)Nc3ccc(O)cc3)C2=O)cc1	-67	n	n
CS(=O)(=O)c1nc(-c2ccc(Br)cc2)cc(-c2ccccc2)c1C#N	n	x	x
CN(C(=O)COC(=O)c1cc(S(=O)(=O)N2CCOCC2)c(Cl)cc1Cl)C1CCS(=O)(=O)C1 (stereo unspecified)	-156	n	n
CN(C)CCCN1c2ccccc2Sc2ccc(Cl)cc21	n	x	x
CC1CC2(CCCCC2)N2C(=O)C(=O)c3cccc1c32 (stereo unspecified)	n	x	x
Cc1ccc(C)c(NC(=O)/C(C#N)=C/c2ccc(Sc3nncn3C)c([N+](=O)[O-])c2)c1	-217.2	x	x
SMILES	Apaf1 activ	Rh110 act interf	Apaf-1 act conf2
N#Cc1cccc(S(=O)(=O)N2CCN(c3ccnc4cc(Cl)ccc34)CC2)c1	-135	n	n
COc1cc(/C=C2\C(=O)N(c3ccc(S(N)(=O)=O)cc3)N=C2C)ccc1OC(=O)c1ccco1	n	x	x
O=C(OCC(=O)N1CCN(S(=O)(=O)c2ccccc2)CC1)c1ccc([N+](=O)[O-])o1	n	x	x
O=C1Cc2ccccc2C(=O)N1Cc1ccccc1	n	x	x
COC(=O)c1ccc(NC(=S)N2CCN(Cc3ccc(Cl)cc3)CC2)cc1	-350	n	n
C/C(=C\c1ccccc1)C1Nc2cccc3cccc(c23)N1	n	x	x
COc1ccc(NC(=O)CN2C(=O)S/C(=C/c3cccn3-c3ccc(C(=O)O)cc3)C2=O)cc1	-239.7	x	x
CN(CC(=O)Nc1ccc(Cl)c(Cl)c1)C(=O)C12CC3CC(CC(C3)C1)C2	-86	n	n
CCN(c1ccccc1)S(=O)(=O)c1cccc(C(=O)NCCN2CCOCC2)c1	n	x	x
CCOC(=O)c1cc(C#N)c(N2CCN(c3ccccn3)CC2)nc1-c1ccccc1	-443	n	n
COc1cccc(-c2cc(C(F)(F)F)n3nc(N)nc3n2)c1	-44	n	n
COC(=O)c1cc(C)nc2c1C(=O)C(=O)C=C2N1CCOCC1	n	x	x
O=C(Nc1cccc(CCc2ccccn2)c1)c1cc(F)c(F)cc1Cl	-109	n	n
